# In ChEMBL document CHEMBL2424622, “Development of amino-pyrimidine inhibitors of c-Jun N-terminal kinase (JNK): kinase profiling guided optimization of a 1,2,3-benzotriazole lead” (Bioorg Med Chem Lett, 2013):
# Tests used:
# [1] = biological target: Vascular endothelial growth factor receptor 3 (Homo sapiens) (UniProt P35916); assay: Competitive binding affinity to FLT4 (unknown origin) at 10 uM in presence of ATP relative to control
# Outline: (§1)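 In vitro ATP-site competition binding assay, part of profiling against a diverse panel of 128 kinases. Each compound was tested at a single concentration of 10 µM. Kinome selectivity was summarized as S15 selectivity scores.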
# [2] = biological target: Receptor-type tyrosine-protein kinase FLT3 (Homo sapiens) (UniProt P36888); assay: Competitive binding affinity to FLT3 (unknown origin) at 10 uM in presence of ATP relative to control; outline: as §1
# [3] = biological target: Tyrosine-protein kinase CSK (Homo sapiens) (UniProt P41240); assay: Competitive binding affinity to CSK (unknown origin) at 10 uM in presence of ATP relative to control
# Sequence of Tyrosine-protein kinase CSK (Homo sapiens) (P41240 2-450 limits assumed): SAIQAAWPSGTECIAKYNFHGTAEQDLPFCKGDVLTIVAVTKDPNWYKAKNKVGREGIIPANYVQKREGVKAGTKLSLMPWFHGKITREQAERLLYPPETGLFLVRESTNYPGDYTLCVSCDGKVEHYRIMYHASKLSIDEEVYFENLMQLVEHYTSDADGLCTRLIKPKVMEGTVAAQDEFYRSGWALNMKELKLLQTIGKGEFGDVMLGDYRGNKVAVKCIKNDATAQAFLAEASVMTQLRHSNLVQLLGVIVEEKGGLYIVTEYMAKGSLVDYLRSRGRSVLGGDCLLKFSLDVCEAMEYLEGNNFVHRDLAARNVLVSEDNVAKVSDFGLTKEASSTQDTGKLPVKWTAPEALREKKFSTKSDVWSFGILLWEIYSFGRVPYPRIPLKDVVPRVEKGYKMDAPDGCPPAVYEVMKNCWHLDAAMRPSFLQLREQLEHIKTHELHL
# [4] = biological target: Casein kinase I isoform epsilon (Homo sapiens) (UniProt P49674); assay: Competitive binding affinity to CSNK1E (unknown origin) at 10 uM in presence of ATP relative to control
# Sequence of Casein kinase I isoform epsilon (Homo sapiens) (P49674 whole entry, looked up, canonical isoform): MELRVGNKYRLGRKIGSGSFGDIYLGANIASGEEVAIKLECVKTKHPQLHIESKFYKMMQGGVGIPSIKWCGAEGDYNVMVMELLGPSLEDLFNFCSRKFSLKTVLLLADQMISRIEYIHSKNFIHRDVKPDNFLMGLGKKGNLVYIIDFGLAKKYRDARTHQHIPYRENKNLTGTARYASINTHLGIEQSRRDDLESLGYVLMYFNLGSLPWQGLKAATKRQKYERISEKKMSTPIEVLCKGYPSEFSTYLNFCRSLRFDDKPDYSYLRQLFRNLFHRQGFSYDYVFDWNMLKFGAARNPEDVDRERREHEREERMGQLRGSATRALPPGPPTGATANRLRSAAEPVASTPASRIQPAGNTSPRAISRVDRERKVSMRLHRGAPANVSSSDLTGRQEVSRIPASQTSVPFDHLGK
# [5] = biological target: Dual specificity protein kinase CLK3 (Homo sapiens) (UniProt P49761); assay: Competitive binding affinity to CLK3 (unknown origin) at 10 uM in presence of ATP relative to control
# Sequence of Dual specificity protein kinase CLK3 (Homo sapiens) (P49761 whole entry, looked up): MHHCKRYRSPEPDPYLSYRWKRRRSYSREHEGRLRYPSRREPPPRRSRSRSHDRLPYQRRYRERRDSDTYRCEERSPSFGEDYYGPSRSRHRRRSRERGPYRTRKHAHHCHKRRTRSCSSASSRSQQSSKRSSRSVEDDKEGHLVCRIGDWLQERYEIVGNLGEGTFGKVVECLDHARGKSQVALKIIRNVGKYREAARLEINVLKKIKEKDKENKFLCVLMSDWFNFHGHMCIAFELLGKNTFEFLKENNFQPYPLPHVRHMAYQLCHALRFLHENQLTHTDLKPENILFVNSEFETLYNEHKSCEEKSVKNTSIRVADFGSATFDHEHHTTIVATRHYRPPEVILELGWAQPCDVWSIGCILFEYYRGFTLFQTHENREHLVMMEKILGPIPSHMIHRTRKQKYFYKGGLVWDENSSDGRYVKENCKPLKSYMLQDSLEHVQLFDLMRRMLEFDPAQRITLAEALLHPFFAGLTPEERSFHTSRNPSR
# [6] = biological target: Dual specificity protein kinase CLK2 (Homo sapiens) (UniProt P49760); assay: Competitive binding affinity to CLK2 (unknown origin) at 10 uM in presence of ATP relative to control
# Sequence of Dual specificity protein kinase CLK2 (Homo sapiens) (P49760 whole entry, looked up): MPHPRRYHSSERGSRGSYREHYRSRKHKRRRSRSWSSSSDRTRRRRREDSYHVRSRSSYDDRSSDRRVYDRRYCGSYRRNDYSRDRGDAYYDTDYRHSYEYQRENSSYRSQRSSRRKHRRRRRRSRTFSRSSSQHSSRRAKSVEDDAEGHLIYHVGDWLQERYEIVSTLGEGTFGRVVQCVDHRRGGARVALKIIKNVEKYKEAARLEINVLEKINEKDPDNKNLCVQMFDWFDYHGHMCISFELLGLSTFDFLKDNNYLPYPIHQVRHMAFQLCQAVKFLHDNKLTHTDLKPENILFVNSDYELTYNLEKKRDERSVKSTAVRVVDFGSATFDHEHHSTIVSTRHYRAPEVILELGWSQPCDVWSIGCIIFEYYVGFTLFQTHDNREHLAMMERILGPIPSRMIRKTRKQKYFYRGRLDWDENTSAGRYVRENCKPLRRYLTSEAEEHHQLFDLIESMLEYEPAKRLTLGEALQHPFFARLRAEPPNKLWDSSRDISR
# Outline: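 In vitro ATP-site competition binding assay across a diverse panel of 128 kinases, with each compound tested at a single concentration. Kinase binding is expressed relative to control.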
# [7] = biological target: Cyclin-dependent kinase 5 (Homo sapiens) (UniProt Q00535); assay: Competitive binding affinity to CDK5 (unknown origin) at 10 uM in presence of ATP relative to control
# [8] = biological target: RAC-alpha serine/threonine-protein kinase (Homo sapiens) (UniProt P31749); assay: Competitive binding affinity to AKT1 (unknown origin) at 10 uM in presence of ATP relative to control
# [9] = biological target: Vascular endothelial growth factor receptor 2 (Homo sapiens) (UniProt P35968); assay: Competitive binding affinity to VEGFR2 (unknown origin) at 10 uM in presence of ATP relative to control
# Sequence of Vascular endothelial growth factor receptor 2 (Homo sapiens) (P35968 whole entry): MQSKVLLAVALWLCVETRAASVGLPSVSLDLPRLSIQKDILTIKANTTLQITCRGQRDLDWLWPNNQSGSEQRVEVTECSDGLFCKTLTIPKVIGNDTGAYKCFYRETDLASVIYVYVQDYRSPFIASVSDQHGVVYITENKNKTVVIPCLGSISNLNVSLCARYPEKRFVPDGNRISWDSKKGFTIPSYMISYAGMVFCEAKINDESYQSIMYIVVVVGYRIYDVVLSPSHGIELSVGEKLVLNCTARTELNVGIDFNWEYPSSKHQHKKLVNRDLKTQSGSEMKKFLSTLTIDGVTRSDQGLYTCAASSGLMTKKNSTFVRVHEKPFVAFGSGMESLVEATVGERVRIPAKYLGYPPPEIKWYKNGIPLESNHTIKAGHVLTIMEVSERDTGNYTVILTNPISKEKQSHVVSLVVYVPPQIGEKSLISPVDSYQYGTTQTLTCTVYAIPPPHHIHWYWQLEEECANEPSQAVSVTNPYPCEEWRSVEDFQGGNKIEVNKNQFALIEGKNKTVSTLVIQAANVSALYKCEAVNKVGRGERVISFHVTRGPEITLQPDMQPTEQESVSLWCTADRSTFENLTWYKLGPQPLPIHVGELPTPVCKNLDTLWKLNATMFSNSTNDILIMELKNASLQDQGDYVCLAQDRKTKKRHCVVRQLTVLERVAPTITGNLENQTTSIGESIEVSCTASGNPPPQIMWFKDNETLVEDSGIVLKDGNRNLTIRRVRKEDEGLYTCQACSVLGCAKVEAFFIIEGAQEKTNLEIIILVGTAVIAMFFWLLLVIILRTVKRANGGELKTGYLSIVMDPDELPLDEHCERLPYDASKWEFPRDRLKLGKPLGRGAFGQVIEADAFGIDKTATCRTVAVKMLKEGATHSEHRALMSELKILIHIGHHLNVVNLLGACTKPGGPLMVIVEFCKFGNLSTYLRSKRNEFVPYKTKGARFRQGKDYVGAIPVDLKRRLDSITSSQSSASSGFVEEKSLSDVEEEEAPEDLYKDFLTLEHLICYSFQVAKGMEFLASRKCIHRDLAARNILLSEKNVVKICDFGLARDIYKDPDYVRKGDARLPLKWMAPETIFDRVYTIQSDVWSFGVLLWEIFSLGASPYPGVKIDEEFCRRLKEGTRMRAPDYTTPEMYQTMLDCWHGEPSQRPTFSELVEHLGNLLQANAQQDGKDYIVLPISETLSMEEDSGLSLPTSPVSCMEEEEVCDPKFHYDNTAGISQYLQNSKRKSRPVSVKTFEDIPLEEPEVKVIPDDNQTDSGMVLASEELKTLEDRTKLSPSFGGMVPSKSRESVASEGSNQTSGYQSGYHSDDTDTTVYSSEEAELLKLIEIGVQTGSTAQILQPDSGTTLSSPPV
# Outline: (§2)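 In vitro ATP-site competition binding assay across a diverse panel of 128 kinases, with compound tested at a single concentration. Kinase selectivity scores (S15) were calculated from the panel profiles.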
# [10] = biological target: STE20-like serine/threonine-protein kinase (Homo sapiens) (UniProt Q9H2G2); assay: Competitive binding affinity to SLK (unknown origin) at 10 uM in presence of ATP relative to control; outline: as §2
# Sequence of STE20-like serine/threonine-protein kinase (Homo sapiens) (Q9H2G2 whole entry, looked up, the tested form may be a part): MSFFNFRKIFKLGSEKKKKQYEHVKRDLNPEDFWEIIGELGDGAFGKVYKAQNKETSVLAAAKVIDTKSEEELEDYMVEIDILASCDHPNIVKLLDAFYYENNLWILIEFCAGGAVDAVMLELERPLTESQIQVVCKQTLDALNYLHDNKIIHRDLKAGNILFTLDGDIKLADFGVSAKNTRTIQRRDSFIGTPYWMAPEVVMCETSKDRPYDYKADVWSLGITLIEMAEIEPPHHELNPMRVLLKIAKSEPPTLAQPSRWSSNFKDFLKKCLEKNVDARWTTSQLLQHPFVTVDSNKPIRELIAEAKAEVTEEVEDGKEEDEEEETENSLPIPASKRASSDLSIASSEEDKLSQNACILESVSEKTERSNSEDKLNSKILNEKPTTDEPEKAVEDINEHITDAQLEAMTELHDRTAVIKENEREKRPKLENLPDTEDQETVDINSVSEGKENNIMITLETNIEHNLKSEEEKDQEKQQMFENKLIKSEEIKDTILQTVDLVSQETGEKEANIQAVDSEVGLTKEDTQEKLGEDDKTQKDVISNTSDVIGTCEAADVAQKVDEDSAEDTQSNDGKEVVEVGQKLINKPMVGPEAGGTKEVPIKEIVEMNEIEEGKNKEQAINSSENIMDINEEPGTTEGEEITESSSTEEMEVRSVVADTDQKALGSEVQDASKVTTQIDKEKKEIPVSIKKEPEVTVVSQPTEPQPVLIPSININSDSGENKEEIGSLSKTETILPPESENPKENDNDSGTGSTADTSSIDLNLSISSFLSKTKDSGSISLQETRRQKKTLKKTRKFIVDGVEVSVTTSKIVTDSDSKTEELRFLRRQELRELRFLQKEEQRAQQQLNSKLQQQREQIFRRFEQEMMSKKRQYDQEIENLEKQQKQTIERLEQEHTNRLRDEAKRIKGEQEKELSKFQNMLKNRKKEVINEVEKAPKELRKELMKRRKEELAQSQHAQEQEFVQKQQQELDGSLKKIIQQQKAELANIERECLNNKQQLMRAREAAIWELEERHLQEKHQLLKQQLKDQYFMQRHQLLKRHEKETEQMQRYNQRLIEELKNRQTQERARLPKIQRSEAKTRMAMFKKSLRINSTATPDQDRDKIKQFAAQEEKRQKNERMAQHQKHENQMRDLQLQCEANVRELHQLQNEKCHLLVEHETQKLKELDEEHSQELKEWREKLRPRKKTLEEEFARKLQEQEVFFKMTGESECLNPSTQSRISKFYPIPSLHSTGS
# [11] = biological target: Ribosomal protein S6 kinase alpha-5 (Homo sapiens) (UniProt O75582); assay: Competitive binding affinity to RPS6KA5 kinase domain 1 (unknown origin) at 10 uM in presence of ATP relative to control; outline: as §2
# [12] = biological target: Protein-tyrosine kinase 6 (Homo sapiens) (UniProt Q13882); assay: Competitive binding affinity to PTK6 (unknown origin) at 10 uM in presence of ATP relative to control; outline: as §2
# Sequence of Protein-tyrosine kinase 6 (Homo sapiens) (Q13882 whole entry, looked up): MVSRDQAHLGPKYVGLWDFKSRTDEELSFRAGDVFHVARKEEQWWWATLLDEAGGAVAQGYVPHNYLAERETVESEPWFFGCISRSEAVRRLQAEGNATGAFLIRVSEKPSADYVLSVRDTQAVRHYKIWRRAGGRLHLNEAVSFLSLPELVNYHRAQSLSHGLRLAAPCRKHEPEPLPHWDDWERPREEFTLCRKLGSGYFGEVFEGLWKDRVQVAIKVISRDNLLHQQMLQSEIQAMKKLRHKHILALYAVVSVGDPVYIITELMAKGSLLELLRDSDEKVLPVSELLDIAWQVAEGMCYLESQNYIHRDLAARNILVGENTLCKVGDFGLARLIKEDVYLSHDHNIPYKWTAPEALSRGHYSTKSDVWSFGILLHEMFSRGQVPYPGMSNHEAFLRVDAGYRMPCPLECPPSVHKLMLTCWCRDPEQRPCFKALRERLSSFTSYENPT
# [13] = biological target: T1, Serine/threonine-protein kinase PLK4 (Homo sapiens) (UniProt O00444); assay: Competitive binding affinity to PLK4 (unknown origin) at 10 uM in presence of ATP relative to control; outline: as §2
# T1 sequence (whole entry): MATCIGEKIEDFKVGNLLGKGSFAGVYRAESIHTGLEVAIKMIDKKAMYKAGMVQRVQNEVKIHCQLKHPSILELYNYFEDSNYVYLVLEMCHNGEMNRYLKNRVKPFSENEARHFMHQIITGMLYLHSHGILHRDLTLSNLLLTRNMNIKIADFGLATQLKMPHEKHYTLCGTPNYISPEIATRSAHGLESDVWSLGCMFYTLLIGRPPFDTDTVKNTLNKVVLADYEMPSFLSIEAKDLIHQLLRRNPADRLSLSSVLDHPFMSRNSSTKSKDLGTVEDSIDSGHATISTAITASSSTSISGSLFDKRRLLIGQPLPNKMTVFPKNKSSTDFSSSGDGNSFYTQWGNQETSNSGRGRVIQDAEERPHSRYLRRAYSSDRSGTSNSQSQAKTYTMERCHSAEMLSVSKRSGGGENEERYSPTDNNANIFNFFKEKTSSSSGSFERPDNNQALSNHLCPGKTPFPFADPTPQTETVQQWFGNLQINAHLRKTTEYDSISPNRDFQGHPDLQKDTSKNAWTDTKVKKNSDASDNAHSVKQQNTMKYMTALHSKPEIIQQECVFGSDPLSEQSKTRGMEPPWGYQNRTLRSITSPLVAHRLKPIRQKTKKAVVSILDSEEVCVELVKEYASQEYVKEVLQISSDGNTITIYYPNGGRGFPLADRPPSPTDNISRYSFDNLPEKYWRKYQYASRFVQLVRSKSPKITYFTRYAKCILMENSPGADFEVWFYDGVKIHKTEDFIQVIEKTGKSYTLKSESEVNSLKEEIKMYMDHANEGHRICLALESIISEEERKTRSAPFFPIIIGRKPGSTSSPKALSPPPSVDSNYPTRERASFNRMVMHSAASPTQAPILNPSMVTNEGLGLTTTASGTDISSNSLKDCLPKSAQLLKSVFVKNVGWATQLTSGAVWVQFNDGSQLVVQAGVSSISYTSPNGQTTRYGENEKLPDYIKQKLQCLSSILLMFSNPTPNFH
# [14] = biological target: T2, Phosphorylase b kinase gamma catalytic chain, liver/testis isoform (Homo sapiens) (UniProt P15735); assay: Competitive binding affinity to PHKG2 (unknown origin) at 10 uM in presence of ATP relative to control; outline: as §2
# T2 sequence (whole entry): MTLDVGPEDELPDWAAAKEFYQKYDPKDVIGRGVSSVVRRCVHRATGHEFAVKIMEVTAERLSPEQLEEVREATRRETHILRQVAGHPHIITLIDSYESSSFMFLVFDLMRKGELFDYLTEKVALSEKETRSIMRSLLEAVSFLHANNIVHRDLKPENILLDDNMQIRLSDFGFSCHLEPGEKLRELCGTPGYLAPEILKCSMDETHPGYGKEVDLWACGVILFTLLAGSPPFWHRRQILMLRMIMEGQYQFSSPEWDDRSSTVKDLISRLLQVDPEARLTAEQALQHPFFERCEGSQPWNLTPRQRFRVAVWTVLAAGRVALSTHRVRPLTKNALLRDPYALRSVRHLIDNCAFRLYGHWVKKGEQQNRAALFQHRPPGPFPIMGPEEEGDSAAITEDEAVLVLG
# [15] = biological target: Platelet-derived growth factor receptor alpha (Homo sapiens) (UniProt P16234); assay: Competitive binding affinity to PDGFRA (unknown origin) at 10 uM in presence of ATP relative to control; outline: as §2
# [16] = biological target: Tyrosine-protein kinase Lck (Homo sapiens) (UniProt P06239); assay: Competitive binding affinity to LCK (unknown origin) at 10 uM in presence of ATP relative to control; outline: as §1
Compound,inhibition [1],inhibition [2],inhibition [3],inhibition [4],inhibition [5],inhibition [6],inhibition [7],inhibition [8],inhibition [9],inhibition [10],inhibition [11],inhibition [12],inhibition [13],inhibition [14],inhibition [15],inhibition [16]
O[C@H]1CC[C@H](Nc2nccc(-n3ccc4ccccc43)n2)CC1,< 50%,85%,< 50%,85%,< 50%,97%,< 50%,< 50%,< 50%,< 50%,< 50%,< 50%,< 50%,< 50%,< 50%,< 50%
N[C@H]1CC[C@H](Nc2nccc(-n3nnc4ccccc43)n2)CC1,< 50%,92%,< 50%,100%,94%,100%,90%,< 50%,< 50%,< 50%,70%,< 50%,< 50%,100%,< 50%,81%
O[C@H]1CC[C@H](Nc2nccc(-n3nnc4ccccc43)n2)CC1,< 50%,88%,< 50%,100%,82%,99%,74%,< 50%,< 50%,< 50%,< 50%,< 50%,< 50%,83%,< 50%,65%
O[C@H]1CC[C@H](Nc2nccc(-n3ncc4ccccc43)n2)CC1,< 50%,95%,< 50%,94%,< 50%,99%,< 50%,< 50%,< 50%,< 50%,< 50%,< 50%,63%,< 50%,72%,< 50%
O=C([C@H]1CC[C@H](Nc2nccc(-n3nnc4ccccc43)n2)CC1)N1CCOCC1,< 50%,< 50%,< 50%,95%,< 50%,94%,< 50%,< 50%,< 50%,< 50%,< 50%,< 50%,71%,< 50%,< 50%,70%
O[C@H]1CC[C@H](Nc2nccc(-c3n[nH]c4ccccc34)n2)CC1,87%,< 50%,< 50%,100%,94%,95%,95%,< 50%,91%,99%,< 50%,78%,100%,90%,98%,87%
